ChEMBL document CHEMBL1123482, “Synthesis and dopaminergic activity of some halogenated mono- and dihydroxylated 2-aminotetralins” (1986)
Active and inactive are the calls of the source. The rule behind the calls is not given here.

Columns and labels:
[1] = target: D(2) dopamine receptor (Bos taurus) (UniProt P20288); test: Affinity for Dopamine receptor D2 was evaluated from the ability to displace [3H]spiroperidol from homogenized bovine pituitary
Summary of the method: (§1)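 Bovine anterior pituitary homogenate with [3H]spiroperidol ~0.25 nM. Screened at 10^-5 and 10^-7 M; where displacement was 50% or more, IC50 was determined. KBind = IC50/(1 + L/KD), spiroperidol KD 0.3 nM.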

[2] = target: D(1A) dopamine receptor (Rattus norvegicus) (UniProt P18901); test: Affinity for Dopamine receptor D1 binding sites was evaluated in a test involving displacement of [3H]- fenoldopam in rat striatum; assay type: tissue-based
[3] = target: D(1A) dopamine receptor (Rattus norvegicus) (UniProt P18901); test: Stimulation of dopamine-sensitive rat caudate adenylate cyclase or antagonism of dopamine stimulus as measure of D1 efficacy; No stimulation; assay type: functional
[4] = species: Oryctolagus cuniculus; test: The D2 efficacy was evaluated in isolated perfused rabbit ear artery test; No response at 1 uM; assay type: functional
Summary of the method: (§2)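 Isolated perfused rabbit ear artery given brief intermittent nerve stimulation; concentration-dependent inhibition of the constrictor response measured. EC50 is the concentration giving 50% inhibition of constriction. Antagonist KB values for (S)-sulpiride determined by the Furchgott method, in nM.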

[5] = target: D(2) dopamine receptor (Bos taurus) (UniProt P20288); test: Affinity for Dopamine receptor D2 was evaluated from the ability to displace [3H]spiroperidol from homogenized bovine uM; conditions: concentration not given here; summary of the method: as §1
[6] = target: D(1A) dopamine receptor (Rattus norvegicus) (UniProt P18901); test: The ability of a compound to stimulate dopamine-sensitive rat caudate adenylate cyclase or to antagonise the stimulant of dopamine was used as measure of D1 efficacy; assay type: functional
[7] = species: Oryctolagus cuniculus; test: The D2 efficacy was evaluated in isolated perfused rabbit ear artery test; assay type: functional; conditions: read-out: ED50 (the source's name); summary of the method: as §2

D(1A) dopamine receptor (Rattus norvegicus), sequence (P18901 whole entry, the tested form may be a part): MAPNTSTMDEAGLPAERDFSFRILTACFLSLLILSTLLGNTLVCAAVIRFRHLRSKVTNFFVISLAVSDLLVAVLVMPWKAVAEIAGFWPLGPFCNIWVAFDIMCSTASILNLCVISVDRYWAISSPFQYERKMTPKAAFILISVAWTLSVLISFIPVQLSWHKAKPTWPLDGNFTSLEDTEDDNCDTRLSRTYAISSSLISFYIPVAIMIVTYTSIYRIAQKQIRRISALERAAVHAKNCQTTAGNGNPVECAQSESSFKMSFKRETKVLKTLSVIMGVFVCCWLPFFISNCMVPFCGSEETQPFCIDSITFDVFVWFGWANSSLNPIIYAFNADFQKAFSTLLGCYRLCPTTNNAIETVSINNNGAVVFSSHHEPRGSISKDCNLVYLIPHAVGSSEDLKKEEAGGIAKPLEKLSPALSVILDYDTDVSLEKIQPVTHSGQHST
D(2) dopamine receptor (Bos taurus), sequence (P20288 whole entry): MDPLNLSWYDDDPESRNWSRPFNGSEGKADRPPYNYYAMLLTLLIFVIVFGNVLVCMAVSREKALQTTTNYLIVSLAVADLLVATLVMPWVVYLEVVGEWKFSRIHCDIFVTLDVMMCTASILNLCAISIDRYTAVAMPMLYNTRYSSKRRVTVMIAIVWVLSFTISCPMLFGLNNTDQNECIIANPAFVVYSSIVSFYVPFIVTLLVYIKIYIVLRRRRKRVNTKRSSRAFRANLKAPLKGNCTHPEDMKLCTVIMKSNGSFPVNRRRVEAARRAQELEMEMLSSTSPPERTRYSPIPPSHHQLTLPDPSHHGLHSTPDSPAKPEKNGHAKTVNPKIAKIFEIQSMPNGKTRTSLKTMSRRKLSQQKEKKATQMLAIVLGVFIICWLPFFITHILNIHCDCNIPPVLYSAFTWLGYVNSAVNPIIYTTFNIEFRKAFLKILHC

Row | SMILES | K Bind [1] | K Bind [2] | ED50 [3] | ED50 [4] | inhibition [5] | ED50 [6] | EC50 [7]
1 | NC1CCc2cc(F)c(O)cc2C1 (stereo not drawn) | 0.66 µM | 0.37 µM |  |  |  |  | 
2 | CN(C)C1CCc2cc(Cl)c(O)cc2C1 (stereo not drawn) | 1.55 µM | 2.63 µM | inactive |  |  |  | 
3 | CN(C)C1CCc2cc(F)c(O)cc2C1 (stereo not drawn) | 0.47 µM | 0.76 µM |  |  |  |  | 
4 | CCCN(CCC)C1CCc2cc(O)c(Cl)cc2C1 (stereo not drawn) | 0.9 µM | 8.23 µM | inactive |  |  |  | 
5 | NC1CCc2cc(Cl)c(O)cc2C1 (stereo not drawn) | 1.05 µM | 1.44 µM | inactive | inactive |  |  | 
6 | CCCN(CCC)C1CCc2cc(Cl)c(O)cc2C1 (stereo not drawn) | 1.63 µM | 4.71 µM | inactive |  |  |  | 
7 | CN(C)C1CCc2c(ccc(O)c2Cl)C1 (stereo not drawn) | 3.5 µM | 5.95 µM |  |  |  |  | 
8 | NC1CCc2cc(Cl)c(O)c(Cl)c2C1 (stereo not drawn) |  | 2.97 µM |  |  | 30% |  | 
9 | NC1CCc2cc(O)c(O)cc2C1 (stereo not drawn) | 0.21 µM | 0.07 µM |  |  |  | 2700 nM | 
10 | NC1CCc2cc(O)c(Cl)cc2C1 (stereo not drawn) | 4.47 µM | 1.97 µM | inactive |  |  |  | 
11 | NC1CCc2c(cc(O)c(O)c2F)C1 (stereo not drawn) | 0.52 µM | 0.074 µM |  |  |  | 1600 nM | 
12 | CN(C)C1CCc2cc(O)c(Cl)cc2C1 (stereo not drawn) | 0.09 µM | 2.3 µM | inactive |  |  |  | 
13 | Oc1ccc(CCNC2CCc3cc(O)c(O)c(Cl)c3C2)cc1 (stereo not drawn) | 0.41 µM | 0.145 µM |  |  |  |  | 
14 | CCCN(CCC)C1CCc2c(ccc(O)c2Cl)C1 (stereo not drawn) | 0.85 µM | 2.25 µM |  |  |  |  | 
15 | CCCN(CCc1ccc(O)cc1)C1CCc2cc(O)c(O)c(Cl)c2C1 (stereo not drawn) | 0.033 µM | 0.27 µM |  |  |  |  | 
16 | CCCN(CCC)CC1CCc2cc(F)c(O)cc2C1 (stereo not drawn) | 14.1 µM | > 50 µM |  |  |  |  | 
17 | CCCN(CCC)C1CCc2cc(O)c(O)c(Cl)c2C1 (stereo not drawn) | 0.24 µM | 0.62 µM |  |  |  |  | 
18 | NC1CCc2cc(O)c(O)c(F)c2C1 (stereo not drawn) | 1.27 µM | 0.062 µM |  |  |  | 2200 nM | 
19 | NCCc1ccc(O)c(O)c1 |  |  |  |  |  | 3500 nM | 
20 | NC1CCc2c(ccc(O)c2Cl)C1 (stereo not drawn) | 11.6 µM | > 10 µM |  |  |  |  | 
21 | NC1CCc2c(cc(O)c(O)c2Cl)C1 (stereo not drawn) | 0.47 µM | 0.84 µM | inactive |  |  |  | 
22 | CN(C)C1CCc2cc(Cl)c(O)c(Cl)c2C1 (stereo not drawn) |  | > 20 µM |  |  | 29% |  | 
23 | CCCN(CCC)C1CCc2cc(Cl)c(O)c(Cl)c2C1 (stereo not drawn) | 10.4 µM | > 10 µM | inactive |  |  |  | 
24 | CCCN(CCC)C1CCc2cc(F)c(O)cc2C1 (stereo not drawn) | 0.43 µM | 1.74 µM |  |  |  |  | 
25 | NC1CCc2cc(O)c(O)c(Cl)c2C1 (stereo not drawn) | 3.16 µM | 0.043 µM |  |  |  | 1400 nM | 536000 nM
